Measurements from ChEMBL document CHEMBL4400554, “Ketamine esters and amides as short-acting anaesthetics: Structure-activity relationships for the side-chain” (Bioorg Med Chem, 2019).

Columns and labels:
[1] = target: Glutamate NMDA receptor; experiment: Displacement of [3H] MK-801 from NMDA glutamate ion channel in Wistar rat brain membranes (minus cerebellum) after 3 hrs by scintillation counting analysis; assay type: cell membranes
Method in brief: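 Radioligand binding in Wistar rat brain (minus cerebellum) preparations with MK-801 as ligand.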

[2] = test system: Rattus norvegicus; experiment: Short-acting anaesthetic activity in Sprague-Dawley rat assessed as time for return of righting reflex after infusion stopped at 20 mg/kg/min followed by dose reduction to 6.7 mg/kg/min dosed via infusion; assay type: functional
Method in brief: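 Rats (230 to 320g) given tail-vein infusion of drug at 10mg/ml, 20 mg/kg/min until LORR and PWR=1, then 6.7 mg/kg/min titrated up-and-down to hold dorsal recumbency and PWR=1 to 10 min before stopping. Time from cessation to return of righting reflex recorded. Three rats per study, ketamine as own control, randomised order, ≥4 h recovery.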

[3] = test system: Rattus norvegicus; experiment: Short-acting anaesthetic activity in Sprague-Dawley rat assessed as dose causing loss of righting reflex at 20 mg/kg/min followed by dose reduction to 6.7 mg/kg/min dosed via infusion; assay type: functional
Method in brief: (§1)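 Rats (230 to 320g) restrained; drug at 10mg/ml infused via marginal tail vein cannula by syringe driver at 20 mg/kg/min until loss of righting reflex and PWR=1. Rate then cut to 6.7 mg/kg/min and titrated up-and-down for 10 min. PWR scored each minute by 1 s firm digital pressure on forepaw. Three rats per study, ketamine as within-group control, randomised order, ≥4 h between runs.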

[4] = test system: Rattus norvegicus; experiment: Analgesic activity in Sprague-Dawley rat assessed as minimal dose for loss of pedal withdrawal reflex at 20 mg/kg/min followed by dose reduction to 6.7 mg/kg/min dosed via infusion; assay type: functional; settings: read-out: MED; method in brief: as §1
[5] = target: Glutamate [NMDA] receptor; experiment: Binding affinity to NMDA receptor (unknown origin); assay type: protein-complex assay, Homo sapiens
Method in brief: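 Radioligand binding on Wistar rat brain (minus cerebellum) preparations, MK-801 as ligand, in 5 mM Tris-acetate buffer pH 7.4, 3 h at 25°C; IC50 in µM.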

Row | SMILES | IC50 [1] [µM] | Time [2] [s] | EC [3] [mg/kg] | minimal effective dose [4] [mg/kg] | Ki [5] [µM]
1 | CC(C)OC(=O)CCNC1(c2ccccc2Cl)CCCCC1=O (stereo not drawn) | 134 | 83 | 33 | 37 | 
2 | COCCOC(=O)CCCCNC1(c2ccccc2Cl)CCCCC1=O (stereo not drawn) | 19 |  | >200 | > 200 | 
3 | CN(C)C(=O)CCNC1(c2ccccc2Cl)CCCCC1=O (stereo not drawn) | 416 | 623 | 110 | 113 | 
4 | CN(C)C(=O)CCCCNC1(c2ccccc2Cl)CCCCC1=O (stereo not drawn) | > 1000 |  | >200 | > 200 | 
5 | CCOC(=O)C(C)CCCNC1(c2ccccc2Cl)CCCCC1=O (stereo not drawn) | 107 | 260 | 50 | 55 | 
6 | COC(=O)CCCCCNC1(c2ccccc2Cl)CCCCC1=O (stereo not drawn) | 44 |  | >200 | > 200 | 
7 | COC(=O)CCCCNC1(c2ccccc2Cl)CCCCC1=O (stereo not drawn) | 3 | 99 | 34 | 44 | 
8 | CCOC(=O)CCOCCNC1(c2ccccc2Cl)CCCCC1=O (stereo not drawn) | 87 |  | >200 | > 200 | 
9 | COC(=O)C(C)(C)CCCNC1(c2ccccc2Cl)CCCCC1=O (stereo not drawn) | 125 | 580 | 52 | > 200 | 
10 | COC(=O)CCCCCCNC1(c2ccccc2Cl)CCCCC1=O (stereo not drawn) | 51 |  | >200 | > 200 | 
11 | CCS(=O)(=O)CCNC1(c2ccccc2Cl)CCCCC1=O (stereo not drawn) | > 1000 |  | >200 | > 200 | 
12 | CC(C)NC(=O)CCNC1(c2ccccc2Cl)CCCCC1=O (stereo not drawn) | 58 | 82 | 82 | > 200 | 
13 | COC(=O)COCCNC1(c2ccccc2Cl)CCCCC1=O (stereo not drawn) | 13 |  | >200 | > 200 | 
14 | CC(C)OC(=O)CNC1(c2ccccc2Cl)CCCCC1=O (stereo not drawn) | 45 |  | >200 | > 200 | 
15 | CNC(=O)CCNC1(c2ccccc2Cl)CCCCC1=O (stereo not drawn) | 73 | 85 | 58 | > 200 | 
16 | CNC(=O)CCCCNC1(c2ccccc2Cl)CCCCC1=O (stereo not drawn) | 77 | 125 | 83 | > 200 | 
17 | CCNC(=O)CCNC1(c2ccccc2Cl)CCCCC1=O (stereo not drawn) | 935 | 237 | 112 | 139 | 
18 | NC(=O)CCNC1(c2ccccc2Cl)CCCCC1=O (stereo not drawn) | 500 |  | >200 | > 200 | 
19 | O=C1CCCCC1(NCCCN1CCCCC1)c1ccccc1Cl (stereo not drawn) | 41 | 556 | 67 | 130 | 
20 | COC(=O)CNC1(c2ccccc2Cl)CCCCC1=O (stereo not drawn) | 308 |  | >200 | > 200 | 
21 | O=C(CCNC1(c2ccccc2Cl)CCCCC1=O)Oc1ccccc1 (stereo not drawn) | 73 |  | >200 | > 200 | 
22 | CNC1(c2ccccc2Cl)CCCCC1=O (stereo not drawn) [KETAMINE] | 0.7 | 1075 | 23 | 28 | 1.9
